Test results from ChEMBL document CHEMBL1157829, “2-imino-thiazolidin-4-one derivatives as potent, orally active S1P1 receptor agonists” (J Med Chem, 2010).
Calls of active or inactive are those of the source. The calls are words filed in the database; no cut-off is given here.

Key:
[1] = Intrinsic clearance in rat hepatocytes at 1 uM by LC-MS/MS analysis measured per million cells; format: ADME, cell-based, Liver, Hepatocyte
[2] = Intrinsic clearance in human liver microsomes at 1 uM by LC-MS/MS analysis measured per mg of protein; format: ADME, Microsome
[3] = Cmax in Wistar rat at 10 mg/kg, po and 1 mg/kg, iv; format: ADME, organism-based; details: in vivo
In short: (§1)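 Male Wistar rats (n = 3) were dosed at 10 mg/kg orally and 1 mg/kg intravenously. Plasma pharmacokinetic parameters were derived from these runs.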

[4] = biological target: Sphingosine 1-phosphate receptor 3 (Homo sapiens, UniProt Q99500); assay: Agonist activity at human recombinant S1P3 receptor expressed in CHO cells by GTPgammaS binding assay; format: functional, cell-based
In short: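 Membranes from CHO cells expressing recombinant human receptor. Buffer 20 mM Hepes pH 7.4, 100 mM NaCl, 5 mM MgCl2, 0.1% fatty-acid-free BSA, 2.5% DMSO, GDP (1 uM for S1P1, 3 uM for S1P3), 50 pM 35S-GTPγS. Compound preincubated with membranes 30 min at room temperature, then 1 h with 35S-GTPγS. Reaction filtered and bound label counted. Specific binding is the 10 uM S1P signal minus the no-agonist signal. EC50 is the concentration giving 50% of specific binding; three independent assays.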

[5] = Half life in Wistar rat at 10 mg/kg, po and 1 mg/kg, iv; format: ADME, organism-based; details: in vivo; in short: as §1
[6] = Volume of distribution at steady state in Wistar rat at 10 mg/kg, po and 1 mg/kg, iv; format: ADME, organism-based; details: in vivo, read-out: Vdss; in short: as §1
[7] = Bioavailability in Wistar rat at 10 mg/kg, po and 1 mg/kg, iv; format: ADME, organism-based; details: in vivo; in short: as §1
[8] = Intrinsic clearance in Wistar rat liver microsomes at 1 uM by LC-MS/MS analysis measured per mg of protein; format: ADME, Microsome
[9] = Clearance in Wistar rat at 10 mg/kg, po and 1 mg/kg, iv; format: ADME, organism-based; details: in vivo; in short: as §1
[10] = biological target: Sphingosine 1-phosphate receptor 1 (Homo sapiens, UniProt P21453); assay: Agonist activity at human recombinant S1P1 receptor expressed in CHO cells by GTPgammaS binding assay; format: functional, cell-based
Rattus norvegicus [11] = assay: Immunomodulatory activity in normotensive Wistar rat assessed as change in circulating lymphocytes count at 10 mg/kg, po after 6 hrs relative to control; format: functional
In short: (§2)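 Normotensive male Wistar rats were housed on a 12 h light/dark cycle with free chow and water. Compound was dissolved in DMSO and added to 7.5% aqueous gelatin (final 5% DMSO), then given by gavage at 10 mg/kg (n = 6). Vehicle was 95% gelatin (7.5%)/5% DMSO (n = 30). Blood was taken before dosing and at 3, 6 and 24 h and counted by hematology analyzer. Counts are % change from t = 0 h ± SEM.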

[12] = Clearance in Wistar rat at 3 mg/kg, po and 0.3 mg/kg, iv; format: ADME, organism-based; details: in vivo
In short: (§3)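 Male Wistar rats (n = 3) were dosed at 3 mg/kg orally and 0.3 mg/kg intravenously. Plasma pharmacokinetic parameters were derived from these runs.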

[13] = Volume of distribution at steady state in Wistar rat at 3 mg/kg, po and 0.3 mg/kg, iv; format: ADME, organism-based; details: in vivo, read-out: Vdss; in short: as §3
Rattus norvegicus [14] = assay: Immunomodulatory activity in normotensive Wistar rat assessed as change in circulating lymphocytes count at 30 mg/kg, po after 3 to 24 hrs relative to control; format: functional, organism-based; set-up: dose 30 mg/kg
In short: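 Normotensive male Wistar rats received compound by gavage as a suspension in 7.5% gelatin with 5% DMSO. Blood lymphocytes were counted on a hematology analyzer before dosing and at 3, 6 and 24 h after dosing.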

Rattus norvegicus [15] = assay: Immunomodulatory activity in normotensive Wistar rat assessed as change in circulating lymphocytes count at 10 mg/kg, po after 3 hrs relative to control; format: functional; in short: as §2
[16] = Cmax in Wistar rat at 3 mg/kg, po and 0.3 mg/kg, iv; format: ADME, organism-based; details: in vivo; in short: as §3
[17] = Half life in Wistar rat at 3 mg/kg, po and 0.3 mg/kg, iv; format: ADME, organism-based; details: in vivo; in short: as §3
Rattus norvegicus [18] = assay: Immunomodulatory activity in normotensive Wistar rat assessed as change in circulating lymphocytes count at 10 mg/kg, po after 24 hrs relative to control; format: functional; in short: as §2
[19] = Bioavailability in Wistar rat at 3 mg/kg, po and 0.3 mg/kg, iv; format: ADME, organism-based; details: in vivo; in short: as §3

Sequence of Sphingosine 1-phosphate receptor 3 (Q99500 whole entry): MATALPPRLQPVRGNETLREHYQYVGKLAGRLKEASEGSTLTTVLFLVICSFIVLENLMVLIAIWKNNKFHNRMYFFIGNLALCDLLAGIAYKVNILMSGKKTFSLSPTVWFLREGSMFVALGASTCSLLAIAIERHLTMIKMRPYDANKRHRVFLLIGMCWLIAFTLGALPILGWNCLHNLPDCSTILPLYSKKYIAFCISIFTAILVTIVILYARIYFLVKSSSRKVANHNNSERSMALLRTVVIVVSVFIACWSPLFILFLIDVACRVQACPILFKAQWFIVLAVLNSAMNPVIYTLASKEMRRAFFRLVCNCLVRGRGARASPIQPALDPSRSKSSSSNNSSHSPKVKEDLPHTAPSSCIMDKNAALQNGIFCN
Sequence of Sphingosine 1-phosphate receptor 1 (P21453 whole entry): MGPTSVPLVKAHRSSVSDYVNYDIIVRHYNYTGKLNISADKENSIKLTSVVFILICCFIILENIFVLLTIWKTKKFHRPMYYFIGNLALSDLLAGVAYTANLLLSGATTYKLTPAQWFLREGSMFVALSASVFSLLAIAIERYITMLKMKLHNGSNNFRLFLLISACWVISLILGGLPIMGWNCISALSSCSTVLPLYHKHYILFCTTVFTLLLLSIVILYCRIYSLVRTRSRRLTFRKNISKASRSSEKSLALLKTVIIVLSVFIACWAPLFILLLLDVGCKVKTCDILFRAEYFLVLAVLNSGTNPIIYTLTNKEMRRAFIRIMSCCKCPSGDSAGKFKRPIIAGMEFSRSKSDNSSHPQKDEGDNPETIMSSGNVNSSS

Structure (SMILES) | hepatocyte CLint at 1 µM [1] [µL/min/1e6 cells] | microsomal CLint at 1 µM [2] [µL/min/mg] | Cmax [3] [ng/mL] | EC50 [4] [nM] | half-life [5] [min] | Vd [6] [L/kg] | bioavailability [7] [%] | microsomal CLint at 1 µM [8] [µL/min/mg] | clearance [9] [mL/min/kg] | EC50 [10] [nM] | Activity (Rattus norvegicus [11]) [%] | clearance [12] [mL/min/kg] | Vd [13] [L/kg] | Activity (Rattus norvegicus [14]) | Activity (Rattus norvegicus [15]) [%] | Cmax [16] [ng/mL] | half-life [17] [min] | Activity (Rattus norvegicus [18]) [%] | bioavailability [19] [%]
CC(C)/N=C1\S/C(=C\c2ccc(OCCO)cc2)C(=O)N1c1ccccc1 | 12 | 4 | 499 | 114 | 120 | 4 | 72 | 4 | 32 | 95 |  |  |  |  |  |  |  |  | 
Cc1ccccc1N1C(=O)/C(=C/c2ccc(O)c(Cl)c2)S/C1=N\C(C)C | 19.8 | 27 | 11 | 139 | 42 | 3 | < 1 | 158 | 105 | 34 |  |  |  |  |  |  |  |  | 
CCC/N=C1\S/C(=C\c2ccc(O)c(Cl)c2)C(=O)N1c1ccccc1C |  | 7 |  | 81 |  |  |  | 229 |  |  | 24 | 92 | 1.1 | inactive | 29 | 8.1 | 12 | 40 | < 1
